Key:
Details in all cases: in vivo
Rattus norvegicus [1] = species: Rattus norvegicus; assay: Biodistribution of Gd-LDTA (conjugated with mannose BSA) protein using [111In]- in mature female Sprague-Dawley rat kidney after injecting for 96 hour.; format: ADME, organism-based
Rattus norvegicus [2] = species: Rattus norvegicus; assay: Biodistribution of In-LDTA (conjugated with mannoseBSA) protein using [111In]- in mature female Sprague-Dawley rat colon after injecting for 4 hour.; format: ADME, organism-based
Summary of the method: (§1)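 SCN-LDTPA was coupled (pH 9 bicine, 24 h, RT) to BSA, mannosylated BSA or galactosylated BSA and FPLC-purified. The conjugate (400 μg) was labeled with 340 μCi 111In acetate at pH 5.5 for 45 min and gel-filtered. Mature female Sprague-Dawley rats received 19 μg of conjugate; four rats per time point. Blood, liver, bone, kidney and colon were taken and reported as %ID/organ.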

Rattus norvegicus [3] = species: Rattus norvegicus; assay: Biodistribution of In-LDTA (conjugated with BSA) protein using [111In]- in mature female Sprague-Dawley rat kidney after injecting for 1 hour.; format: ADME, organism-based; summary of the method: as §1
Rattus norvegicus [4] = species: Rattus norvegicus; assay: Biodistribution of In-LDTA (conjugated with mannoseBSA) protein using [111In]- in mature female Sprague-Dawley rat colon after injecting for 48 hour.; format: ADME, organism-based; summary of the method: as §1
Rattus norvegicus [5] = species: Rattus norvegicus; assay: Biodistribution of In-LDTA (conjugated with galactose BSA)protein using [111In]- in mature female Sprague-Dawley rat blood after injecting for 48 hour.; format: ADME, organism-based; summary of the method: as §1
Rattus norvegicus [6] = species: Rattus norvegicus; assay: Biodistribution of In-LDTA (conjugated with galactose BSA)protein using [111In]- in mature female Sprague-Dawley rat bone after injecting for 48 hour.; format: ADME, organism-based, Bone element; summary of the method: as §1
Rattus norvegicus [7] = species: Rattus norvegicus; assay: Biodistribution of In-LDTA (conjugated with galactose BSA)protein using [111In]- in mature female Sprague-Dawley rat liver after injecting for 1 hour.; format: ADME, organism-based; summary of the method: as §1
Rattus norvegicus [8] = species: Rattus norvegicus; assay: Biodistribution of In-LDTA (conjugated with galactose BSA)protein using [111In]- in mature female Sprague-Dawley rat liver after injecting for 24 hour.; format: ADME, organism-based; summary of the method: as §1
Rattus norvegicus [9] = species: Rattus norvegicus; assay: Biodistribution of In-LDTA (conjugated with BSA)protein using [111In]- in mature female Sprague-Dawley rat colon after injecting for 24 hour.; format: ADME, organism-based; summary of the method: as §1
Rattus norvegicus [10] = species: Rattus norvegicus; assay: Biodistribution of In-LDTA (conjugated with BSA)protein using [111In]- in mature female Sprague-Dawley rat colon after injecting for 48 hr.; format: ADME, organism-based; summary of the method: as §1
Rattus norvegicus [11] = species: Rattus norvegicus; assay: Biodistribution of Gd-LDTA (conjugated with mannose BSA) protein using [111In]- in mature female Sprague-Dawley rat bone after injecting for 1 hour.; format: ADME, organism-based, Bone element
Summary of the method: (§2)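 Conjugate of SCN-LDTPA with BSA, mannosylated BSA or galactosylated BSA (10 equiv chelate, pH 9 bicine, RT 24 h; FPLC-purified) was labelled with 340 μCi 111In acetate at pH 5.5 for 45 min. It was then gel-filtered (Biospin-6) and checked for purity by FPLC. Mature female Sprague-Dawley rats received 19 μg of conjugate. Four rats per time point (1, 4, 24, 48 h) were killed; blood, liver, bone, kidney and colon were taken and %ID/organ was calculated.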

Rattus norvegicus [12] = species: Rattus norvegicus; assay: Biodistribution of Gd-LDTA (conjugated with mannose BSA) protein using [111In]- in mature female Sprague-Dawley rat bone marrow after injecting for 24 hour.; format: ADME, organism-based
Rattus norvegicus [13] = species: Rattus norvegicus; assay: Biodistribution of In-LDTA (conjugated with mannoseBSA) protein using [111In]- in mature female Sprague-Dawley rat liver after injecting for 4 hour.; format: ADME, organism-based; summary of the method: as §1
Rattus norvegicus [14] = species: Rattus norvegicus; assay: Biodistribution of In-LDTA (conjugated with mannoseBSA)protein using [111In]- in mature female Sprague-Dawley rat blood after injecting for 1 hour.; format: ADME, organism-based; summary of the method: as §1
Rattus norvegicus [15] = species: Rattus norvegicus; assay: Biodistribution of In-LDTA (conjugated with BSA) protein using [111In]- in mature female Sprague-Dawley rat bone after injecting for 48 hour.; format: ADME, organism-based, Bone element; summary of the method: as §1
Rattus norvegicus [16] = species: Rattus norvegicus; assay: Biodistribution of Gd-DTA (conjugated with BSA)protein using [111In]- in mature female Sprague-Dawley rat liver after injecting for 24 hour.; format: ADME, organism-based; summary of the method: as §2
Rattus norvegicus [17] = species: Rattus norvegicus; assay: Biodistribution of Gd-DTA (conjugated with BSA)protein using [111In]- in mature female Sprague-Dawley rat liver after injecting for 4 hour.; format: ADME, organism-based; summary of the method: as §2
Rattus norvegicus [18] = species: Rattus norvegicus; assay: Biodistribution of Gd-DTA (conjugated with BSA)protein using [111In]- in mature female Sprague-Dawley rat liver after injecting for 48 hour.; format: ADME, organism-based; summary of the method: as §2
Rattus norvegicus [19] = species: Rattus norvegicus; assay: Biodistribution of Gd-DTA (conjugated with BSA)protein using [111In]- in mature female Sprague-Dawley rat bone after injecting for 1 hour.; format: ADME, organism-based, Bone element; summary of the method: as §2
Rattus norvegicus [20] = species: Rattus norvegicus; assay: Biodistribution of Gd-DTA (conjugated with BSA)protein using [111In]- in mature female Sprague-Dawley rat bone marrow after injecting for 1 hour.; format: ADME, organism-based
Rattus norvegicus [21] = species: Rattus norvegicus; assay: Biodistribution of Gd-DTA (conjugated with BSA)protein using [111In]- in mature female Sprague-Dawley rat colon after injecting for 1 hour.; format: ADME, organism-based; summary of the method: as §2
Rattus norvegicus [22] = species: Rattus norvegicus; assay: Biodistribution of Gd-LDTA (conjugated with galactose BSA) protein using [111In]- in mature female Sprague-Dawley rat bone marrow after injecting for 48 hour.; format: ADME, organism-based
Rattus norvegicus [23] = species: Rattus norvegicus; assay: Biodistribution of Gd-LDTA (conjugated with galactose BSA) protein using [111In]- in mature female Sprague-Dawley rat colon after injecting for 24 hour.; format: ADME, organism-based; summary of the method: as §2
Rattus norvegicus [24] = species: Rattus norvegicus; assay: Biodistribution of Gd-LDTA (conjugated with galactose BSA) protein using [111In]- in mature female Sprague-Dawley rat kidney after injecting for 4 hour.; format: ADME, organism-based; summary of the method: as §2
Rattus norvegicus [25] = species: Rattus norvegicus; assay: Biodistribution of Gd-LDTA (conjugated with galactose BSA) protein using [111In]- in mature female Sprague-Dawley rat liver after injecting for 1 hour.; format: ADME, organism-based; summary of the method: as §2
Rattus norvegicus [26] = species: Rattus norvegicus; assay: Biodistribution of Gd-LDTA (conjugated with mannose BSA) protein using [111In]- in mature female Sprague-Dawley rat bone after injecting for 4 hour.; format: ADME, organism-based, Bone element; summary of the method: as §2
Rattus norvegicus [27] = species: Rattus norvegicus; assay: Biodistribution of Gd-LDTA (conjugated with mannose BSA) protein using [111In]- in mature female Sprague-Dawley rat bone after injecting for 48 hour.; format: ADME, organism-based, Bone element; summary of the method: as §2
Rattus norvegicus [28] = species: Rattus norvegicus; assay: Biodistribution of Gd-LDTA (conjugated with mannose BSA) protein using [111In]- in mature female Sprague-Dawley rat blood after injecting for 24 hour.; format: ADME, organism-based; summary of the method: as §2
Rattus norvegicus [29] = species: Rattus norvegicus; assay: Biodistribution of Gd-LDTA (conjugated with mannose BSA) protein using [111In]- in mature female Sprague-Dawley rat blood after injecting for 48 hour.; format: ADME, organism-based; summary of the method: as §2
Rattus norvegicus [30] = species: Rattus norvegicus; assay: Biodistribution of Gd-DTA (conjugated with BSA)protein using [153Gd]- in mature female Sprague-Dawley rat bone marrow after injecting for 24 hour.
Rattus norvegicus [31] = species: Rattus norvegicus; assay: Biodistribution of Gd-DTA (conjugated with BSA)protein using [153Gd]- in mature female Sprague-Dawley rat bone marrow after injecting for 48 hour.

- ID/organ (Rattus norvegicus [1]): 0.405%
- ID/organ (Rattus norvegicus [2]): 0.156%
- ID/organ (Rattus norvegicus [3]): 3.15%
- ID/organ (Rattus norvegicus [4]): 0.542%
- ID/organ (Rattus norvegicus [5]): 0.0267%
- ID/organ (Rattus norvegicus [6]): 0.29%
- ID/organ (Rattus norvegicus [7]): 99.7%
- ID/organ (Rattus norvegicus [8]): 65.4%
- ID/organ (Rattus norvegicus [9]): 9.4%
- ID/organ (Rattus norvegicus [10]): 5.52%
- ID/organ (Rattus norvegicus [11]): 15.6%
- ID/organ (Rattus norvegicus [12]): 2.13%
- ID/organ (Rattus norvegicus [13]): 87.6%
- ID/organ (Rattus norvegicus [14]): 0.255%
- ID/organ (Rattus norvegicus [15]): 25.9%
- ID/organ (Rattus norvegicus [16]): 20%
- ID/organ (Rattus norvegicus [17]): 18.6%
- ID/organ (Rattus norvegicus [18]): 17.4%
- ID/organ (Rattus norvegicus [19]): 18.1%
- ID/organ (Rattus norvegicus [20]): 1.19%
- ID/organ (Rattus norvegicus [21]): 0.952%
- ID/organ (Rattus norvegicus [22]): 0.061%
- ID/organ (Rattus norvegicus [23]): 6.07%
- ID/organ (Rattus norvegicus [24]): 0.105%
- ID/organ (Rattus norvegicus [25]): 91.3%
- ID/organ (Rattus norvegicus [26]): 16.4%
- ID/organ (Rattus norvegicus [27]): 20.4%
- ID/organ (Rattus norvegicus [28]): 0.063%
- ID/organ (Rattus norvegicus [29]): 0.04%
- ID/organ (Rattus norvegicus [30]): 3.07%
- ID/organ (Rattus norvegicus [31]): 2.46%
SMILES: Nc1ccc(CC(C(=O)O)N(CCN(CC(=O)O)CC(=O)O)CCN(CC(=O)O)CC(=O)O)cc1 (stereo unspecified)
